Calls of active or inactive are those of the source. The calls are words filed in the database; no cut-off is given here.
Columns and labels:
[1] = tested on: NCI-H3122; experiment: Antiproliferative activity against human NCI-H3122 cells after 72 hrs by CellTiter-Glo luminescent cell viability assay; assay type: functional, cell-based
[2] = tested on: KARPAS-299; experiment: Antiproliferative activity against human KARPAS299 cells after 72 hrs by CellTiter-Glo luminescent cell viability assay; assay type: functional, cell-based
[3] = tested on: SU-DHL-1; experiment: Antiproliferative activity against human SU-DHL1 cells after 72 hrs by CellTiter-Glo luminescent cell viability assay; assay type: functional, cell-based
[4] = target: T1, ALK tyrosine kinase receptor (Homo sapiens, UniProt Q9UM73); experiment: Induction of ALK degradation in human KARPAS299 cells after 16 hrs by immunoblot method; assay type: cell-based
In short: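 H3122 and Karpas 299 cells were given a dose titration for 16 h. ALK and Aurora A were then read by immunoblot. DC50 was calculated from the titrations, two independent experiments.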

[5] = target: T1, ALK tyrosine kinase receptor; experiment: Induction of ALK degradation in human KARPAS299 cells at 250 nM after 16 hrs in presence of proteasome inhibitor carfilzomib by immunoblot method; assay type: cell-based
Target sequence in this assay (Q9UM73 19-1620 limits assumed): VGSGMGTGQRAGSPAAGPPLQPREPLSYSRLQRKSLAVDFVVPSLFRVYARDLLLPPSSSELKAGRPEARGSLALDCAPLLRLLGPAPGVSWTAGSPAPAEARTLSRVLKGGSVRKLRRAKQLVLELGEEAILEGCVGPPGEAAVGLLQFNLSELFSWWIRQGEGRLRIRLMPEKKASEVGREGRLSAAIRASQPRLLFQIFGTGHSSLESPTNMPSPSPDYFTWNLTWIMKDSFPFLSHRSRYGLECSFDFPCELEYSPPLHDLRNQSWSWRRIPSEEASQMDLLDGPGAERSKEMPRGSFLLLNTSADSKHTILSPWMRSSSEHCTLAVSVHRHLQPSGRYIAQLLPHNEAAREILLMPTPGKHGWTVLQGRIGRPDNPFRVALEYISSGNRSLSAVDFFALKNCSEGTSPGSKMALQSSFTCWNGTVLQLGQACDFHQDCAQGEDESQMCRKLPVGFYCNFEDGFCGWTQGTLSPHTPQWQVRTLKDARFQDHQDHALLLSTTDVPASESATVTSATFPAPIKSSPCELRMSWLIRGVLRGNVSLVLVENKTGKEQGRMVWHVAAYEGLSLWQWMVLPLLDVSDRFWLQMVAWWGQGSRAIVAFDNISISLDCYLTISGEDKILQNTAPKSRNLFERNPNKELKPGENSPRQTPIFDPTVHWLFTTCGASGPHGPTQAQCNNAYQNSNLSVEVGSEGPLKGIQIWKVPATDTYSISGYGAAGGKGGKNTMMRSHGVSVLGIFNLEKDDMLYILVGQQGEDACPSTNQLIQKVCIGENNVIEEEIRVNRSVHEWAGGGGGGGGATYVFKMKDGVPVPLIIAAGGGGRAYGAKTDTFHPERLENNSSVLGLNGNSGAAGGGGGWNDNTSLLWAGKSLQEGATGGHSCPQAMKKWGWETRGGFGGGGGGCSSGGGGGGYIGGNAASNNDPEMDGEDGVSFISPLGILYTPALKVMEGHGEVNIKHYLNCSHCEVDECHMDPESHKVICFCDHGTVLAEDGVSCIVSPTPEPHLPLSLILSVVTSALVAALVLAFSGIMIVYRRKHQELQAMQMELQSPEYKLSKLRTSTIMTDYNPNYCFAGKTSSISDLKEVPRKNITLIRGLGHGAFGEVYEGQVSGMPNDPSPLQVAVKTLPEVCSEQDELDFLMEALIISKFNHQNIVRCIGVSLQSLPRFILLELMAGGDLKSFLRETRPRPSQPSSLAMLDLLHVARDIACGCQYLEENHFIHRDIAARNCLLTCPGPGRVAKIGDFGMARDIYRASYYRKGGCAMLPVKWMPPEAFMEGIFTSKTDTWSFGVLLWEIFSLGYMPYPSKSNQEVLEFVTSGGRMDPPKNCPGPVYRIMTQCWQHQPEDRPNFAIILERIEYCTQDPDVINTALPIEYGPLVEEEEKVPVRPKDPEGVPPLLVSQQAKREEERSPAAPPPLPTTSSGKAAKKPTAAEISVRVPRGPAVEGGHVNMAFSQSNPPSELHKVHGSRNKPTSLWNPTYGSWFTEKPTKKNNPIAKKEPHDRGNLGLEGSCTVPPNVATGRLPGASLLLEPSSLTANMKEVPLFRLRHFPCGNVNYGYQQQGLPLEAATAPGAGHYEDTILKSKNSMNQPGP

[6] = target: T2, Aurora kinase A (Homo sapiens) (UniProt O14965); experiment: Induction of aurora A degradation in human KARPAS299 cells at 250 nM after 16 hrs in presence of proteasome inhibitor carfilzomib by immunoblot method; assay type: cell-based
T2 sequence (whole entry): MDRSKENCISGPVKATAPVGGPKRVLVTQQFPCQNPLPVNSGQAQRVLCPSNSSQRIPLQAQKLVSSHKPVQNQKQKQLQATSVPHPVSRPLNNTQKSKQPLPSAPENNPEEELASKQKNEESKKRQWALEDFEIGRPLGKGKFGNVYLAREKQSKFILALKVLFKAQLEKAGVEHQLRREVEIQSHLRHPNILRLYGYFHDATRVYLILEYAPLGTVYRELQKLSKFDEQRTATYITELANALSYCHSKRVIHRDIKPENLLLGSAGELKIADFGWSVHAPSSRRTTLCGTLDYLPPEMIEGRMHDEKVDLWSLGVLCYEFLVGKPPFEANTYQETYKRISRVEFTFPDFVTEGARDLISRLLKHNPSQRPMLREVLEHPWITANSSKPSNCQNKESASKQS

[7] = target: T1, ALK tyrosine kinase receptor; experiment: Induction of ALK degradation in human KARPAS299 cells at 250 nM after 16 hrs in presence of […] inhibitor MLN4924 by immunoblot method; assay type: cell-based
Target sequence in this assay (Q9UM73 19-1620 limits assumed): as the sequence (Q9UM73 19-1620 limits assumed) above

[8] = target: T1, ALK tyrosine kinase receptor; experiment: Induction of ALK degradation in human KARPAS299 cells at 250 nM after 16 hrs in presence of pomalidomide by immunoblot method; assay type: cell-based
Target sequence in this assay (Q9UM73 19-1620 limits assumed): as the sequence (Q9UM73 19-1620 limits assumed) above

[9] = target: T1, ALK tyrosine kinase receptor; experiment: Induction of ALK degradation in human NCI-H3122 cells at 250 nM after 16 hrs in presence of ALK inhibitor TAE684 by immunoblot method; assay type: cell-based
Target sequence in this assay (Q9UM73 19-1620 limits assumed): as the sequence (Q9UM73 19-1620 limits assumed) above

[10] = target: T1, ALK tyrosine kinase receptor; experiment: Induction of ALK degradation in human NCI-H3122 cells at 250 nM after 16 hrs in presence of ALK inhibitor LDK378 by immunoblot method; assay type: cell-based
Target sequence in this assay (Q9UM73 19-1620 limits assumed): as the sequence (Q9UM73 19-1620 limits assumed) above

[11] = tested on: SH-SY5Y; experiment: Antiproliferative activity against human SH-SY5Y cells after 72 hrs by CellTiter-Glo luminescent cell viability assay; assay type: functional, cell-based
[12] = organism: Homo sapiens; experiment: Antiproliferative activity against human CHLA20 cells after 72 hrs by CellTiter-Glo luminescent cell viability assay; assay type: functional, cell-based
[13] = organism: Homo sapiens; experiment: Antiproliferative activity against human CHLA20 cells after 72 hrs in presence of ABCB1 shRNA by CellTiter-Glo luminescent cell viability assay; assay type: functional, cell-based
[14] = target: T1, ALK tyrosine kinase receptor; experiment: Induction of ALK degradation in human CHLA20 cells at 100 nM after 16 hrs in presence of ABCB1 shRNA by immunoblot method; assay type: cell-based
Target sequence in this assay (Q9UM73 19-1620 limits assumed): as the sequence (Q9UM73 19-1620 limits assumed) above

[15] = target: T1, ALK tyrosine kinase receptor; experiment: Induction of ALK degradation in human CHLA20 cells at 100 nM after 4 hrs in presence of ABCB1 inhibitor tariquidar by immunoblot method; assay type: cell-based
In short: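 CHLA20 cells were co-treated with 125 nM tariquidar, then treated with 100 nM compound over a time course. ALK was read by immunoblot.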

[16] = target: T2, Aurora kinase A (Homo sapiens); experiment: Induction of aurora A degradation in human Kelly cells at 100 nM after 16 hrs in presence of pomalidomide by immunoblot method; assay type: cell-based
In short: (§1)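 Cells were pre-treated for 2 h with DMSO, carfilzomib, MLN4924 or pomalidomide, then treated with compound for 16 h, with immunoblot read-out. CHLA20 cells also received 125 nM tariquidar throughout.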

[17] = target: T2, Aurora kinase A (Homo sapiens); experiment: Induction of aurora A degradation in human CHLA20 cells at 100 nM after 16 hrs in presence of pomalidomide and ABCB1 inhibitor tariquidar by immunoblot method; assay type: cell-based; in short: as §1
[18] = target: T1, ALK tyrosine kinase receptor; experiment: Induction of ALK degradation in human CHLA20 cells at 100 nM after 16 hrs in presence of pomalidomide and ABCB1 inhibitor tariquidar by immunoblot method; assay type: cell-based
In short: (§2)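 CHLA20 cells were kept with 125 nM tariquidar and pre-treated for 2 h with DMSO, carfilzomib, MLN4924, pomalidomide, TAE684 or LDK378. A 16 h degrader treatment followed, with immunoblot readout of ALK.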

[19] = target: T1, ALK tyrosine kinase receptor; experiment: Induction of ALK degradation in human Kelly cells at 100 nM after 16 hrs in presence of ALK inhibitor TAE684 by immunoblot method; assay type: cell-based
In short: (§3)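 Kelly cells were pre-treated for 2 h with DMSO, carfilzomib, MLN4924, pomalidomide, TAE684 or LDK378. Degrader treatment followed for 16 h, and ALK was read by immunoblot.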

[20] = target: T1, ALK tyrosine kinase receptor; experiment: Induction of ALK degradation in human Kelly cells at 100 nM after 16 hrs in presence of ALK inhibitor LDK378 by immunoblot method; assay type: cell-based; in short: as §3
[21] = target: T1, ALK tyrosine kinase receptor; experiment: Induction of ALK degradation in human CHLA20 cells at 100 nM after 16 hrs in presence of ALK inhibitor LDK378 and ABCB1 inhibitor tariquidar by immunoblot method; assay type: cell-based; in short: as §2
[22] = target: T1, ALK tyrosine kinase receptor; experiment: Induction of ALK degradation in human Kelly cells at 100 nM after 4 hrs by immunoblot method; assay type: cell-based
In short: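 Kelly cells were treated with 100 nM compound for varying times and lysed at each time point. ALK levels were read by immunoblot.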

[23] = target: Tyrosine-protein kinase Fer (Homo sapiens) (UniProt P16591); experiment: Induction of FER degradation in human NCI-H3122 cells at 0.01 to 1 uM after 16 hrs by immunoblot method; assay type: cell-based
[24] = target: Ribosomal protein S6 kinase alpha-1 (Homo sapiens) (UniProt Q15418); experiment: Induction of RPS6KA1 degradation in human KARPAS299 cells at 0.01 to 1 uM after 16 hrs by immunoblot method; assay type: cell-based
[25] = target: Focal adhesion kinase 1 (Homo sapiens) (UniProt Q05397); experiment: Induction of PTK2 degradation in human Kelly cells at 10 to 160 nM after 16 hrs by immunoblot method; assay type: cell-based
[26] = target: Focal adhesion kinase 1 (Homo sapiens) (UniProt Q05397); experiment: Induction of PTK2 degradation in human NCI-H3122 cells at 250 nM measured over 2 to 16 hrs by immunoblot method; assay type: cell-based
[27] = target: Tyrosine-protein kinase Fer (Homo sapiens) (UniProt P16591); experiment: Induction of FER degradation in human NCI-H3122 cells at 250 nM measured over 2 to 16 hrs by immunoblot method; assay type: cell-based
[28] = target: Focal adhesion kinase 1 (Homo sapiens) (UniProt Q05397); experiment: Induction of PTK2 degradation in human Kelly cells at 100 nM measured over 2 to 16 hrs by immunoblot method; assay type: cell-based
[29] = target: Ribosomal protein S6 kinase alpha-1 (Homo sapiens) (UniProt Q15418); experiment: Induction of RPS6KA1 degradation in human Kelly cells at 100 nM measured over 2 to 16 hrs by immunoblot method; assay type: cell-based
[30] = target: T2, Aurora kinase A (Homo sapiens); experiment: Induction of aurora A degradation in human Kelly cells at 100 nM measured over 2 to 16 hrs by immunoblot method; assay type: cell-based
In short: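 Kelly cells were given 100 nM compound for varying times, and lysates were immunoblotted for Aurora A.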

Focal adhesion kinase 1 (Homo sapiens), sequence (Q05397 2-1052 limits assumed): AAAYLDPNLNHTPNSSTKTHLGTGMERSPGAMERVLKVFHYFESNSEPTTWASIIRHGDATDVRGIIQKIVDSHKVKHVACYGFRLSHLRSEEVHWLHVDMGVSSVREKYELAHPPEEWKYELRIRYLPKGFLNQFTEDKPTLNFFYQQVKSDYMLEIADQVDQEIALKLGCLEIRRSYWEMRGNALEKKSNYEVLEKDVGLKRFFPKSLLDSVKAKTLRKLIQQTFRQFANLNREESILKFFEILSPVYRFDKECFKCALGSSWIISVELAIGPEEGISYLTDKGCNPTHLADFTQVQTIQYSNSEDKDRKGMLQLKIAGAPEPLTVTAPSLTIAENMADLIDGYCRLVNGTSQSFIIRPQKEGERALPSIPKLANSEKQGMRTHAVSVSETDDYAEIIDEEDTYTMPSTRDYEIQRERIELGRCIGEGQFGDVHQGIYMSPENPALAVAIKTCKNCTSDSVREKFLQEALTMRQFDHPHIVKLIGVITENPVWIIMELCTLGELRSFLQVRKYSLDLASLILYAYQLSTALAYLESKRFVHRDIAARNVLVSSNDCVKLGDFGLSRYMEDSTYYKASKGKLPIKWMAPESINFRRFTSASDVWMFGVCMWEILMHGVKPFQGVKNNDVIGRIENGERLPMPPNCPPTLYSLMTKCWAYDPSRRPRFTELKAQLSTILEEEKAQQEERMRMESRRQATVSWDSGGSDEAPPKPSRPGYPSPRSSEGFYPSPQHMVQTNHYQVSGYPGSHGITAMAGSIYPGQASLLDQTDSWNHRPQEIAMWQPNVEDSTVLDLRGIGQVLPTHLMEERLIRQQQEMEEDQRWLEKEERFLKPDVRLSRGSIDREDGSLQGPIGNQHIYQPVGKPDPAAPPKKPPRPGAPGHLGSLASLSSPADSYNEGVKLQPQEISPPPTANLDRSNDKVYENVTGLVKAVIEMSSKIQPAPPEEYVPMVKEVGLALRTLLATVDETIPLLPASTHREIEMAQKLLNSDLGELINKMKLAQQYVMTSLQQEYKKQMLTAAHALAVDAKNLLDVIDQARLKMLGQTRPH
Tyrosine-protein kinase Fer (Homo sapiens), sequence (P16591 whole entry, looked up): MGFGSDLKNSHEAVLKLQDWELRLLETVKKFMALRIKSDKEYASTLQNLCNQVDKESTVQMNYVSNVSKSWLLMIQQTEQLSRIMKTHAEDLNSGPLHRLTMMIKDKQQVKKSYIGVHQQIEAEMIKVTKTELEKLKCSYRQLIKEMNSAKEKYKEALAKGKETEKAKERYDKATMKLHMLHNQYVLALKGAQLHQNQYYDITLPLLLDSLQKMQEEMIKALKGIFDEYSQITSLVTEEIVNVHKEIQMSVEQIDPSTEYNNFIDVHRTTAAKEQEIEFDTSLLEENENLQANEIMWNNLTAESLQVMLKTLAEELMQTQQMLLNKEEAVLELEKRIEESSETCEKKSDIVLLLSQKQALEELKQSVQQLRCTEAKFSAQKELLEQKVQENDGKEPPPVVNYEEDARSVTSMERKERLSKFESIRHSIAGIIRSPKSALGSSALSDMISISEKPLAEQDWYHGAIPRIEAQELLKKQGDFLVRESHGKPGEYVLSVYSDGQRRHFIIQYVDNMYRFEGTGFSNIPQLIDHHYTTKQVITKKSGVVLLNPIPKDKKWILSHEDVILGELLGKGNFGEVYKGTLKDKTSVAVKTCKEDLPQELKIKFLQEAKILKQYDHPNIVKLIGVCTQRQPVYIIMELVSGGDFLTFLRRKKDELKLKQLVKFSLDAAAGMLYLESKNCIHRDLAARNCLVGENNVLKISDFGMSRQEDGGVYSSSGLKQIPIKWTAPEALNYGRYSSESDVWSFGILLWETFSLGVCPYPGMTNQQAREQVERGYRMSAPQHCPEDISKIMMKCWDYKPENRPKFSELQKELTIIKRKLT
Ribosomal protein S6 kinase alpha-1 (Homo sapiens), sequence (Q15418 whole entry): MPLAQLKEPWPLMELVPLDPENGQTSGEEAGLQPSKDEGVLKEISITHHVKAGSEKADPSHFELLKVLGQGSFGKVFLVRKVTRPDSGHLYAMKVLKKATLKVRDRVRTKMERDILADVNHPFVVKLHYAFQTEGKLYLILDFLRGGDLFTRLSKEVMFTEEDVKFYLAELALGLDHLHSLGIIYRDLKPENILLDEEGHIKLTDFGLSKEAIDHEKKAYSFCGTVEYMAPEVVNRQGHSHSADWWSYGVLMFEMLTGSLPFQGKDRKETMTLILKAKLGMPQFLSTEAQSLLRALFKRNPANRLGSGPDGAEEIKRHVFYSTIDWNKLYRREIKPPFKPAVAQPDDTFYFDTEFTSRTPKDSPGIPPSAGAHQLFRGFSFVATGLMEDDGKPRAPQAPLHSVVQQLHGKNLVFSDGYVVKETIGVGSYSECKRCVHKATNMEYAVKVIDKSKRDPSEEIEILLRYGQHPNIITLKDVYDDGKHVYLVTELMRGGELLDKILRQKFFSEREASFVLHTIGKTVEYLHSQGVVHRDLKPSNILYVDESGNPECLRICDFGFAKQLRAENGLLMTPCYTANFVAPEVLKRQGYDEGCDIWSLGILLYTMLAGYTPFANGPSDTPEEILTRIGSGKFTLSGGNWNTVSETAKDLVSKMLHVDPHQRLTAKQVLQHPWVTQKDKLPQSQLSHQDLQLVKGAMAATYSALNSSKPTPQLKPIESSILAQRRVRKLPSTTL

SMILES: COc1cc(N2CCN(CCOCCOCCNC(=O)CNc3cccc4c3C(=O)N(C3CCC(=O)NC3=O)C4=O)CC2)ccc1Nc1ncc(Cl)c(Nc2ccccc2S(=O)(=O)C(C)C)n1 (stereo not given)
- Activity [1]: Active
- Activity [2]: Active
- Activity [3]: Active
- DC50 [4]: 180 nM
- Activity [5]: inactive
- Activity [6]: inactive
- Activity [7]: inactive
- Activity [8]: inactive
- Activity [9]: inactive
- Activity [10]: Active
- Activity [11]: inactive
- Activity [12]: inactive
- Activity [13]: Active
- Activity [14]: Active
- Activity [15]: Active
- Activity [16]: inactive
- Activity [17]: inactive
- Activity [18]: inactive
- Activity [19]: inactive
- Activity [20]: inactive
- Activity [21]: inactive
- Activity [22]: inactive
- Activity [23]: Active
- Activity [24]: Active
- Activity [25]: Active
- Activity [26]: Active
- Activity [27]: Active
- Activity [28]: Active
- Activity [29]: Active
- Activity [30]: Active

SMILES: Cc1cc(Nc2ncc(Cl)c(Nc3ccccc3S(=O)(=O)C(C)C)n2)c(OC(C)C)cc1C1CCN(CCOCCOCCNC(=O)CNc2cccc3c2C(=O)N(C2CCC(=O)NC2=O)C3=O)CC1 (stereo not given)
- Activity [1]: Active
- Activity [2]: Active
- Activity [3]: Active
- DC50 [4]: 40 nM
- Activity [5]: inactive
- Activity [6]: inactive
- Activity [7]: inactive
- Activity [8]: inactive
- Activity [9]: inactive
- Activity [10]: Active
- Activity [11]: inactive
- Activity [12]: inactive
- Activity [13]: Active
- Activity [14]: Active
- Activity [15]: Active
- Activity [16]: inactive
- Activity [17]: inactive
- Activity [18]: inactive
- Activity [19]: inactive
- Activity [20]: inactive
- Activity [21]: inactive
- Activity [22]: inactive
- Activity [23]: Active
- Activity [24]: Active
- Activity [25]: Active
- Activity [26]: Active
- Activity [27]: Active
- Activity [28]: Active
- Activity [29]: Active
- Activity [30]: Active

— ChEMBL document CHEMBL4177764 (J Med Chem, 2018)
